# Source: ChEMBL document CHEMBL5608236, “A Photoactivatable Version of Ivabradine Enables Light-Induced Block of HCN Current In Vivo” (J Med Chem, 2024)
# Calls of active or inactive are those of the source. No cut-off for these calls is given here.
# What was measured:
# [1] = In vivo inhibition of HCN4 in Zebrafish larvae assessed as reduction in heart rate at 1 mM administered at 48 hpf along with 0.5 mW/mm2 of UV light irradiation exposure at 365 nm measured upto 60 mins (reference value: 84 +/- 1 %); type: functional, Danio rerio
# [2] = In vivo inhibition of HCN4 in Zebrafish larvae assessed as reduction in heart rate at 1 mM administered at 48 hpf along with 2 mW/mm2 of blue light irradiation exposure at 436 nm measured upto 60 mins (reference value: 80 +/- 1 %); type: functional, Danio rerio
# [3] = Stability in human plasma at 40 mM incubated upto 24 hrs by UV-HPLC analysis; type: ADME, cell-free; conditions: 1000 µM, in the assay text read “1 mM” for “40 mM”
# Procedure, shortened: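 A 40 mM stock was added to human plasma (10 into 390 parts) and incubated at 37 °C for 24 h, in duplicate. At time points, aliquots were quenched in 3 volumes of cold acetonitrile, centrifuged at 4 °C for 10 min, filtered and analysed by HPLC-UV (C18, TFA water/acetonitrile gradient, detection at 280 nm).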
# [4] = Solubility of compound in HEPES buffer at pH 7.4 by UV-Visible spectra analysis; type: physicochemical
# [5] = Fluorescence property of compound in HEPES buffer at pH 7.4 assessed as quantum yield at 1.5 mM under irradiation with 365 nm light by UV-Visible spectra analysis; type: physicochemical; conditions: pH 7.4, 1500 µM
# [6] = Fluorescence property of compound in HEPES buffer at pH 7.4 assessed as quantum yield at 1.5 mM under irradiation with 395 nm light by UV-Visible spectra analysis; type: physicochemical; conditions: pH 7.4, 1500 µM
# [7] = Fluorescence property of compound in HEPES buffer at pH 7.4 assessed as quantum yield at 1.5 mM under irradiation with 440 nm light by UV-Visible spectra analysis; type: physicochemical; conditions: pH 7.4, 1500 µM
# [8] = biological target: T1, Potassium/sodium hyperpolarization-activated cyclic nucleotide-gated channel 1 (Homo sapiens) (UniProt O60741); assay: Inhibition of RFP-fused human HCN1 transfected in HEK-293T cells at 100 uM at holding potential of -110 mV under dark condition by whole cell patch clamp electrophysiology; type: cell-based
# T1 sequence (whole entry): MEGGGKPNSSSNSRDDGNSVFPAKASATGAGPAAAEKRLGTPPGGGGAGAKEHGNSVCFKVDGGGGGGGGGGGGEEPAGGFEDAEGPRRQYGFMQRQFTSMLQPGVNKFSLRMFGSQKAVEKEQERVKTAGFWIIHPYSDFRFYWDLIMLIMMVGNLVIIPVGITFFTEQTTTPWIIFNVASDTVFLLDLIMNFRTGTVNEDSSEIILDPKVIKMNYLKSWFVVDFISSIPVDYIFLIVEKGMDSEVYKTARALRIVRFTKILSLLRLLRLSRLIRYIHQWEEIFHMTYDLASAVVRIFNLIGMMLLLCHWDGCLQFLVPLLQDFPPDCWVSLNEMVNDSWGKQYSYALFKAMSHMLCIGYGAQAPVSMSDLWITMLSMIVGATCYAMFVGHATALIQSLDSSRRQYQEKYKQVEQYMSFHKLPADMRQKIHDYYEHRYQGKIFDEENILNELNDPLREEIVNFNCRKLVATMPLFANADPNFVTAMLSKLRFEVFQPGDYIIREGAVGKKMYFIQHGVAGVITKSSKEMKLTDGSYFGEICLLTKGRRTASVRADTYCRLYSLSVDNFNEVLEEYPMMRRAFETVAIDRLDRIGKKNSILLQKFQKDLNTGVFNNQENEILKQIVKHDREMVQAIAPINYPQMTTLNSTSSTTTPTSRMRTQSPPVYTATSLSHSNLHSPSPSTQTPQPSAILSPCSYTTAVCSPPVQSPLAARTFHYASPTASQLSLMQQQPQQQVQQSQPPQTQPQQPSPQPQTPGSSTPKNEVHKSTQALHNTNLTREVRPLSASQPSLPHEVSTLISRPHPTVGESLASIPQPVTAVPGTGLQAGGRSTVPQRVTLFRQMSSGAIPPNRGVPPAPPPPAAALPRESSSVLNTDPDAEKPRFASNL
# Procedure, shortened: (§1)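 RFP-hHCN1 transiently expressed in HEK293T; whole-cell patch clamp at room temperature, 5 kHz sampling, 1 kHz filter. Steps to -110 mV (1.8 s) and +5 mV (0.5 s) every 5.5 s from -20 mV holding. Compound added to extracellular solution by perfusion, either in the dark, pre-illuminated (395 nm 0.5 mW/mm2, or 440 nm 1 mW/mm2 for 1 min) or illuminated during perfusion. Fractional block = current reduction/control current; mean ± SEM.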
# [9] = biological target: T1, Potassium/sodium hyperpolarization-activated cyclic nucleotide-gated channel 1 (Homo sapiens); assay: Inhibition of RFP-fused human HCN1 transfected in HEK-293T cells at 100 uM at holding potential of -110 mV under UV light exposure by whole cell patch clamp electrophysiology; type: cell-based; procedure, shortened: as §1
# HEK-293T = assay: Cytotoxicity against human HEK-293T cells assessed as reduction in cell viability at 100 uM incubated upto 48 hrs by live/dead TM red staining based fluorescent microscopic analysis; type: toxicity
# Procedure, shortened: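 HEK293T cells in DMEM high-glucose with 10% FBS and 1% PenStrep, treated at 80-90% confluency with 100 μM compound added to growth medium; untreated and 0.5% DMSO controls, heat-killed (60 °C, 20 min) positive control. After 8, 16, 24 or 48 h, cells detached, stained with LIVE-DEAD NearIF in PBS, imaged at 640 nm excitation; dead cells counted in three random quadrants per triplicate.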
# Neuron [10] = assay: Inhibition of HCN in mouse brain neuron assessed as reduction of hyperpolarization-activated current (Ih) at 100 uM at holding potential of -70 to -120 mV with UV light irradiation at 365 nm by whole cell patch clamp electrophysiology; type: tissue-based
# Procedure, shortened: (§2)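 Dendritic whole-cell recordings on L5 neurons of medial prefrontal cortex in acute slices from male mice (2-3 months), aCSF at 32-34 °C with D-APV, DNQX, CGP and gabazine. Ih evoked by steps to -120 mV (1.8 s) then +5 mV (0.15 s) from -70 mV holding. Compound bath-perfused at 30 or 100 μM with 365 nm illumination of the slice (23.5 mW); steady-state current compared before and at full effect; paired t-test.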
# [11] = biological target: T1, Potassium/sodium hyperpolarization-activated cyclic nucleotide-gated channel 1 (Homo sapiens); assay: Inhibition of RFP-fused human HCN1 transfected in HEK-293T cells at 30 uM at holding potential of -110 mV pre-exposed with 0.5 mW/mm2 of UV light irradiation at 395 nm by whole cell patch clamp electrophysiology; type: cell-based; procedure, shortened: as §1
# [12] = biological target: T1, Potassium/sodium hyperpolarization-activated cyclic nucleotide-gated channel 1 (Homo sapiens); assay: Inhibition of RFP-fused human HCN1 transfected in HEK-293T cells at 30 uM at holding potential of -110 mV with 0.5 mW/mm2 of UV light irradiation exposure at 395 nm by whole cell patch clamp electrophysiology; type: cell-based; procedure, shortened: as §1
# [13] = biological target: T1, Potassium/sodium hyperpolarization-activated cyclic nucleotide-gated channel 1 (Homo sapiens); assay: Inhibition of RFP-fused human HCN1 transfected in HEK-293T cells at 30 uM at holding potential of -110 mV pre-exposed with 0.5 mW/mm2 of UV light irradiation at 395 nm by whole cell patch clamp electrophysiology relative to IVA; type: cell-based; procedure, shortened: as §1
# [14] = biological target: T1, Potassium/sodium hyperpolarization-activated cyclic nucleotide-gated channel 1 (Homo sapiens); assay: Inhibition of RFP-fused human HCN1 transfected in HEK-293T cells at 30 uM at holding potential of -110 mV with 0.5 mW/mm2 of UV light irradiation exposure at 395 nm by whole cell patch clamp electrophysiology relative to IVA; type: cell-based; procedure, shortened: as §1
# [15] = biological target: T1, Potassium/sodium hyperpolarization-activated cyclic nucleotide-gated channel 1 (Homo sapiens); assay: Inhibition of RFP-fused human HCN1 transfected in HEK-293T cells at 30 uM at holding potential of -110 mV with 1 mW/mm2 of blue light irradiation exposure at 440 nm by whole cell patch clamp electrophysiology relative to IVA; type: cell-based; procedure, shortened: as §1
# [16] = biological target: T1, Potassium/sodium hyperpolarization-activated cyclic nucleotide-gated channel 1 (Homo sapiens); assay: Inhibition of RFP-fused human HCN1 transfected in HEK-293T cells at 100 uM at holding potential of -110 mV pre-exposed with 1 mW/mm2 of blue light irradiation at 440 nm by whole cell patch clamp electrophysiology relative to IVA; type: cell-based; procedure, shortened: as §1
# [17] = biological target: T1, Potassium/sodium hyperpolarization-activated cyclic nucleotide-gated channel 1 (Homo sapiens); assay: Inhibition of RFP-fused human HCN1 transfected in HEK-293T cells at 100 uM at holding potential of -110 mV with 1 mW/mm2 of blue light irradiation exposure at 440 nm by whole cell patch clamp electrophysiology relative to IVA; type: cell-based; procedure, shortened: as §1
# Neuron [18] = assay: Inhibition of HCN in mouse brain neuron assessed as reduction of hyperpolarization-activated current (Ih) at 30 to 100 uM at holding potential of -70 to -120 mV with UV light irradiation at 365 nm by whole cell patch clamp electrophysiology; type: tissue-based; conditions: dose 30-100 µM; procedure, shortened: as §2
# Neuron [19] = assay: Inhibition of HCN in mouse brain neuron assessed as reduction of hyperpolarization-activated current (Ih) at 30 uM at holding potential of -70 to -120 mV with UV light irradiation at 365 nm by whole cell patch clamp electrophysiology; type: tissue-based; procedure, shortened: as §2
# [20] = Drug accumulation in human HEK-293T cells transfected with RFP-fused human HCN1 assessed as increase in fluorescent signal at 30 uM incubated for 15 mins by fluorescent microscopic analysis; type: ADME, cell-based; conditions: 0.25 h
# Procedure, shortened: (§3)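 HEK293T cells incubated with 30 μM compound in buffer for 15 min, or perfused for 5 min. Intracellular autofluorescence (excitation 405 nm, emission 518 nm) imaged by fluorescence microscopy, with images taken during 10 min of washout.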
# [21] = Drug accumulation in human HEK-293T cells transfected with RFP-fused human HCN1 assessed as increase in fluorescent signal at 30 uM measured for 25 mins by fluorescent microscopic analysis; type: ADME, cell-based; procedure, shortened: as §3
SMILES,inhibition (INH) [1] [%],inhibition (INH) [2] [%],solubility [4] [µM],Activity [5],Activity [6],Activity [7],inhibition [8],Activity (HEK-293T),further results
COc1cc2c(cc1OC)CC(=O)N(CCC[N+](C)(Cc1ccc3ccc(O)c(Br)c3n1)C[C@H]1Cc3cc(OC)c(OC)cc31)CC2.[OH-] (stereo not given in full),49,51,430,0.073,0.034,0.062,–,–,Stability [3]: Stable
OCc1ccc2ccc(O)c(Br)c2n1,–,–,–,–,–,–,inactive,Non-Toxic,inhibition [9]: inactive; inhibition (Neuron [10]): inactive
COc1cc2c(cc1OC)CC(=O)N(CCC[N+](C)(Cc1ccc3ccc(O)c(Br)c3n1)C[C@H]1Cc3cc(OC)c(OC)cc31)CC2 (stereo not given in full),–,–,–,–,–,–,inactive,–,inhibition [11]: Active; inhibition [12]: Active; inhibition [13]: 95%; inhibition [14]: 85%; inhibition [15]: 65%; inhibition [16]: 85%; inhibition [17]: 85%; inhibition (Neuron [18]): Active
COc1cc2c(cc1OC)CC(=O)N(CCCN(C)C[C@H]1Cc3cc(OC)c(OC)cc31)CC2,–,–,–,–,–,–,–,–,inhibition (Neuron [19]): Active
COc1cc2c(cc1OC)CC(=O)N(CCC[N+](C)(Cc1ccc3ccc(O)c(Br)c3n1)C[C@H]1Cc3cc(OC)c(OC)cc31)CC2.CS(=O)(=O)[O-] (stereo not given in full),51,49,550,0.091,0.041,0.051,–,Non-Toxic,Drug uptake [20]: Active; Drug uptake [21]: Active
